PGC1a acetyl inh: inhibitors of PGC1a acetylation signal, primary screen, cell-based, U2OS, AlphaScreen, inhibitor mode; inhibition, % at 15.6 µM; AID 651687, 2012; actives 0.17% (n = 350,000); AlphaScreen anti-acetyl-lysine; with virally co-expressed GCN5 acetyltransferase;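 active = every replicate shows inhibition of at least 40%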
Statin myotox sup: suppressors of statin myotoxicity in C2C12 myotubes, primary screen, cell-based, single point, plate reader | C2C12 myotubes + simvastatin, ATP luminescence, 48 h; scaled: DMSO 0, geranylgeraniol control 100 | AID 602340, 2012 | rescue of ATP level, % at 7.49 µM | actives 0.78% (n = 330,000);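 active = mean ATP rescue above about 67%, or every replicate alone reaching that limit, limit read from the data, passing the limit was not always enough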;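 also: myotubes were challenged with 10 µM simvastatin during compound exposure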
ERAP1 inh: human ERAP1 aminopeptidase inhibitors, primary screen, biochemical, single point, plate reader; Endoplasmic reticulum aminopeptidase 1 (Homo sapiens), Q9NZ08; recombinant ERAP1, Leu-AMC fluorescence, 60 min; inhibition, % at 10.7 µM; actives 0.15% (n = 340,000); AID 652197, 2013;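 active = mean replicate inhibition of at least 30%, or all replicates individually reaching that 30% level; inactive = mean below 30% and not every replicate reaching it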
S100A4 MyoIIA: inhibitors of S100A4-myosin IIA peptide binding, primary screen, biochemical, fluorescence polarization, TAMRA-MyoIIA peptide; Protein S100-A4 (Homo sapiens), P26447; actives 0.14% (n = 360,000); inhibition, % at 10.7 µM;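 active = mean inhibition of at least 70% across replicates, with every replicate also reaching that level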
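System – human S100A4 monomer protein, biochemical binding assay · Buffer or medium – Calcium-containing HEPES buffer, pH 7.2 · Timing – 5 min between mix addition and reading · Also added – TAMRA-labelled myosin IIA heavy-chain peptide probe, 5 nM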
Rtt109 Vps75: inhibitors of C. albicans Rtt109/Vps75 HAT, primary screen, biochemical, ThioGlo CoA-SH fluorescence, plate reader | purified Rtt109/Vps75, 4 h | inhibition, % at 34.9 µM | actives 0.16% (n = 330,000);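 active = inhibition of at least 50% in every replicate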
Target sequence (Q5AAJ8 whole entry, looked up): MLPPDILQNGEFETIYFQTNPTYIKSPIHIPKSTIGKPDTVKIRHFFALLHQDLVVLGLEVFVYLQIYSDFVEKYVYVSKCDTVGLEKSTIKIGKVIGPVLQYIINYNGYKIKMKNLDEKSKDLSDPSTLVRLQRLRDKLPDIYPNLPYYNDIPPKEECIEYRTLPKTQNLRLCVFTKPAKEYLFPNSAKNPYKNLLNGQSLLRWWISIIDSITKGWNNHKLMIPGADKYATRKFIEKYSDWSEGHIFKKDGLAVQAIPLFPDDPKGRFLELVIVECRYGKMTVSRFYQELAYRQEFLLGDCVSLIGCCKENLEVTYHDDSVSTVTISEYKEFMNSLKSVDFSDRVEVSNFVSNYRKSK
Hits are given with their value; – = inactive; · = no result given; ! = not active in a repeat. This is a sample that favours compounds with a hit; in the whole collection about 0.98% have one here.

SMILES	PGC1a acetyl inh	Statin myotox sup	ERAP1 inh	S100A4 MyoIIA	Rtt109 Vps75
CCCC(=O)Nc1ccc2c(c1)OC[C@H](C)N(CCC(F)(F)F)C[C@H](C)[C@@H](OC)CN(C)C2=O	–	·	–	131.2	·
COc1ccc(NC(=O)N(C)C[C@H]2OCc3cn(nn3)CCCC(=O)N([C@@H](C)CO)C[C@H]2C)cc1	–	–	–	–	·
C[C@H]1CN([C@@H](C)CO)C(=O)Cc2cc(NS(=O)(=O)c3cccs3)ccc2O[C@@H]1CN(C)Cc1ccc2c(c1)OCO2	–	–	–	–	·
C[C@@H]1CN([C@H](C)CO)C(=O)c2cc(NS(=O)(=O)c3ccc(Cl)cc3)ccc2O[C@@H]1CN(C)Cc1ccc(C(=O)Nc2ccccc2N)cc1	–	97	–	–	·
Cc1nc(CSc2ccc(Cl)cc2)cc(N2CC(C)OC(C)C2)n1 (stereo not drawn)	–	107.3	–	–	–
CCCCCCOC(=O)CCc1c(C)nc(N)[nH]c1=O	–	98	·	·	–
COc1cccc(NC(=O)c2ccccc2-c2ccccc2C(=O)O)c1	81	–	–	–	–
Cc1ccc(-c2ccc(S(=O)(=O)N3CCCC3)cc2)cc1	–	·	–	–	–
COCC(=O)Nc1ccc2c(c1)[C@H]1C[C@@H](CC(=O)N3CCOCC3)O[C@@H](CO)[C@H]1O2	–	–	–	–	·
O=C(CS(=O)(=O)c1ccccc1)NC1CCCCC1	–	–	–	–	–
C[C@H]1CN([C@@H](C)CO)C(=O)c2cc(N(C)C)ccc2O[C@@H]1CN(C)Cc1ccc(C(=O)Nc2ccccc2N)cc1	–	81	–	–	·
COc1cccc(NC(=O)CSc2nc3c(sc4ccccc43)c(=O)n2CCN(C)C)c1	–	·	–	–	142.0
CCc1nnc(NC(=O)c2cc(S(=O)(=O)N3CCOCC3)ccc2N2CCCCC2)s1	–	–	56	–	–
C[C@@H]1CN([C@@H](C)CO)C(=O)c2cc(NC(=O)Nc3cccc4ccccc34)ccc2O[C@@H](C)CCCCO[C@@H]1CN(C)Cc1ccccc1	–	·	–	–	·
O=C(NCCCN1CCOCC1)[C@H]1[C@H](CO)[C@H]2Cn3c(cccc3=O)[C@@H]1N2C(=O)C1CCCCC1	–	·	–	–	·
CN1c2ccc(-c3ccccc3)cc2[C@H]2[C@H](CCN2S(=O)(=O)c2ccccc2F)[C@H]1CO	–	–	–	–	·
CCC(=O)N(C)C[C@H]1Oc2ncc(-c3ccc(C(=O)N(C)C)cc3)cc2C(=O)N([C@@H](C)CO)C[C@H]1C	–	–	–	111	·
O=C(CCl)Nc1cc(SCC(O)CO)cc([N+](=O)[O-])c1 (stereo not drawn)	52.5	·	–	–	–
COC(=O)c1ccc(OC)c(OC2CCCC2)c1	89	–	·	–	–
Cn1c(SCc2nc(-c3ccc(Cl)cc3)no2)nnc1-c1cccs1	–	84	–	–	–
CO[C@@H]1CN(C)C(=O)c2cc(NC(=O)NC(C)C)ccc2OC[C@@H](C)N(Cc2ccc(-c3ccccn3)cc2)C[C@H]1C	–	–	–	–	·
O=C(Cc1cn2ccsc2n1)NCc1ccccc1	–	–	–	–	–
CCCNC(=O)C[C@@H]1C[C@@H]2c3cc(NC(=O)C4CCOCC4)ccc3O[C@@H]2[C@H](CO)O1	–	–	–	–	·
CCOc1ccc2c(c1)[N+](C)(C)C(C)(C)C=C2C	–	·	41.0	–	–
Cc1ccc(S(=O)(=O)N2CCOCC2)cc1C(=O)NC1CCCCC1	–	71	·	·	–
SMILES	PGC1a acetyl inh	Statin myotox sup	ERAP1 inh	S100A4 MyoIIA	Rtt109 Vps75
Nc1ccc(C(=O)Nc2cccc(NC(=O)c3ccc(N)cc3)c2)cc1	–	–	–	–	–
Cc1noc(C)c1NC(=O)N(C)C[C@H]1Oc2ccc(NS(=O)(=O)c3cn(C)cn3)cc2CC(=O)N([C@H](C)CO)C[C@@H]1C	–	–	–	–	·
C[C@H](CO)N1C[C@H](C)[C@H](CN(C)Cc2ccc(Oc3ccccc3)cc2)Oc2c(NS(=O)(=O)c3ccc(Cl)cc3)cccc2C1=O	–	79.8	–	–	·
N=c1c[n+](N2CCOCC2)[n-]o1	·	–	–	–	56
O=C(O)C(C(=O)/C=C/c1ccco1)=C1SCCS1	–	68	·	·	–
COc1ccc(S(=O)(=O)Nc2cccc3c2O[C@H](CN(C)C)[C@@H](C)CN([C@H](C)CO)C3=O)cc1	–	127.1!	–	–	–
COC(=O)c1ccc(CSc2nc3c(cnn3-c3ccc(C)c(C)c3)c(=O)[nH]2)o1	–	131.9	·	·	–
CCCNC(=O)Nc1ccc2c(c1)OC[C@@H](C)N(C(=O)C1CC1)C[C@H](C)[C@@H](OC)CN(C)C2=O	·	–	–	98.1	·
COC(=O)C(N)Cc1ccc(O)c(O)c1 (stereo not drawn)	–	–	·	·	–

Assay outcomes: PubChem, Broad Institute
